# Source: PubChem BioAssay
# Calls of active or inactive are those of the source.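 How the source made its calls, unless noted: active means viability loss from added drug above about 55%, and viability with drug at most 40%, in both replicates (limit read from the data, passing the limit was not always enough); inconclusive means both conditions met in only one replicate; inactive means neither replicate meets both conditions.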
# Tests used:
# [1] = reducers of endogenous Her2 protein level, primary screen, SKBR3 breast tumor cells, AlphaScreen, ATP viability (AID 461;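 active means Her2 level under about 52% in both replicate screens, with viability over 70% of control, limit read from the data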;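 on Her2 level: lower value means less Her2 protein in the cells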;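 on viability: percent of carrier control wells set as 100% viability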); conditions: 18-24 h, measured here: SKBR3 viability, ATP luminescence, at 10 µM
# [2] = target: Receptor tyrosine-protein kinase erbB-2 (Homo sapiens) (UniProt P04626); test: as above; conditions: 18-24 h, at 10 µM, stronger effect = lower value
# Sequence of Receptor tyrosine-protein kinase erbB-2 (Homo sapiens) (P04626 whole entry, looked up): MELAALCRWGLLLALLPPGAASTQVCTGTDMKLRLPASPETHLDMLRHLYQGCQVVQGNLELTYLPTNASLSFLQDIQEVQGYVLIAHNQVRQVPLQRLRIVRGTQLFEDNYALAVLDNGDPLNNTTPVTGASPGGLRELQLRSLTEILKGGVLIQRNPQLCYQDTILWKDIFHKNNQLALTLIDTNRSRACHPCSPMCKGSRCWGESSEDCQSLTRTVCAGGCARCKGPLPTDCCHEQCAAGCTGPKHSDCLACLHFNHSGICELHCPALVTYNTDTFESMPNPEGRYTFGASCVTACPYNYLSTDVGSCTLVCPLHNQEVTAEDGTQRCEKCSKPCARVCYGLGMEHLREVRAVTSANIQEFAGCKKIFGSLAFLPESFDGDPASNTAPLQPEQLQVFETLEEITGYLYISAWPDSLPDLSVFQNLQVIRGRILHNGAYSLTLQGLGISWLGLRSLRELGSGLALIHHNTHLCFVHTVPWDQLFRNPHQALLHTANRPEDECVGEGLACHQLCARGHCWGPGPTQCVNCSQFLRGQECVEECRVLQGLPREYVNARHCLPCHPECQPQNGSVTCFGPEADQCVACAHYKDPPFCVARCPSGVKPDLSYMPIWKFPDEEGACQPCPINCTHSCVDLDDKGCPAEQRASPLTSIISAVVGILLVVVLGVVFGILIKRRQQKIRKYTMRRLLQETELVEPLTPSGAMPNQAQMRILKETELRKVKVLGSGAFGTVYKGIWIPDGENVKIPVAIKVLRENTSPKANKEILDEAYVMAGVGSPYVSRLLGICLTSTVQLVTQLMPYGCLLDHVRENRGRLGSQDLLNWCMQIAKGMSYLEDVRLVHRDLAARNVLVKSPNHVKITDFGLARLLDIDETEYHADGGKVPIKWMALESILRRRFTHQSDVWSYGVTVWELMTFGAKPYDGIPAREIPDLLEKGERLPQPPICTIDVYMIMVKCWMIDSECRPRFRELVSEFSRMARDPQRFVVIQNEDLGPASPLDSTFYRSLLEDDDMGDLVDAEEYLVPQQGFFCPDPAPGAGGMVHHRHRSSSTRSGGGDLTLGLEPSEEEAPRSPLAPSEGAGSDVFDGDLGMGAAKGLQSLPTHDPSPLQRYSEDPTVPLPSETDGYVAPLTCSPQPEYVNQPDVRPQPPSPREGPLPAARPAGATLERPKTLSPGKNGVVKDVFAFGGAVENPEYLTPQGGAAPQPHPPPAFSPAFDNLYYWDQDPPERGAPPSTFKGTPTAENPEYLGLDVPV
# [3] = SK-BR-3 cell growth inhibitors, pilot screen, 24 h, human (AID 572;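 active means viability at or below 10% of carrier control in both of two separate runs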;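 further: compound exposure lasted between 18 and 24 h rather than exactly 24 h; 100% = carrier-treated control wells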); conditions: SK-BR-3 viability, CellTiter-Glo luminescence, at 10 µM, stronger effect = lower value
# [4] = HUVEC growth inhibition – cell-based, human, primary screen (AID 575;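 active means viability at or below 30% in both replicate assays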;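 further: 100% = median of untreated cell wells with 0.1% DMSO on each plate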); conditions: HUVEC proliferation, CellTiter-Glo luminescence, 72 h; at 10 µM; stronger effect = lower value
# Method in brief: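 Test system – primary HUVEC, no more than 12 passages · Dosing – one dose, 10 µM final, 0.1% DMSO · Times – 72 h treatment at 37 °C · Measured by – ATP-based CellTiter-Glo luminescent read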
# [5] = growth inhibitors of H69AR lung tumor, primary screen, human, duplicate replicates (AID 580;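 active means viability at or under a set limit in both replicates, limit being median viability minus 3 SD, cut at about 48% in these data, passing the limit was not always enough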;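 further: 100% = mean luminescence of untreated wells and 0% = no signal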); conditions: H69AR lung tumor cells viability, ATP luminescence, 72 h; at 10 µM; stronger effect = lower value
# [6] = reversal of MRP1-mediated doxorubicin resistance, pilot screen, H69AR cells, doxorubicin co-treatment (AID 601); conditions: CellTiter-Glo, 72 h, at 10 µM; for differential viability (reversal): stronger effect = higher value
# [7] = 384-well plate pilot, post-Golgi transport modulator project, inhibition of yeast transport mutant growth (AID 636; in the data active means inhibition above about 31%); conditions: absorbance 615 nm, about 18 h, stronger effect = higher value
# [8] = growth suppression of yeast trafficking mutant, preliminary HTS, modulators of trafficking downstream of Golgi apparatus project, 1536-format plate, OD 615 nm (AID 637; in the data active means inhibition above about 30%); conditions: yeast transport mutant growth, absorbance 615 nm, 18 h; stronger effect = higher value
# [9] = H69AR cells + 2 uM doxorubicin, measured here: viability with 2 uM doxorubicin, stronger effect = lower value
# [10] = H69AR cells, compound alone cytotoxicity
SMILES,viability [1] [%],Her2 level [2],viability [3],viability [4],viability [5],differential viability (reversal) ([6]; H69AR cells + 2 uM doxorubicin),"viability [6, 9] [%]","viability [6, 10] [%]",inhibition [7],inhibition [8]
Cc1ccc(-c2noc(CCC(=O)NCC3CCN(Cc4cccc(C)c4)CC3)n2)cc1,93.5,82.5% (inactive),93.5% (inactive),53.9% (inactive),84.6% (inactive),-11% (inactive),95.6,84.6,-4.87% (inactive),1.83% (inactive)
CCN(c1cccc(C)c1)S(=O)(=O)c1ccc2[nH]c(=O)c(=O)[nH]c2c1,108,75% (inactive),108% (inactive),88.7% (inactive),92.1% (inactive),1.35% (inactive),90.8,92.1,-2.24% (inactive),0.91% (inactive)
CC(=O)N1CCC2(CC1)CC(=O)c1cc(OCC(=O)NCc3ccco3)ccc1O2,106,112% (inactive),106% (inactive),106% (inactive),83.5% (inactive),-4.33% (inactive),87.9,83.5,0.92% (inactive),-3.17% (inactive)
CCOC(=O)c1sc(N2C(=O)C(O)=C(C(=O)c3ccco3)C2c2ccccc2)nc1C (stereo not given),101,83.5% (inactive),101% (inactive),77.4% (inactive),84.2% (inactive),1.33% (inactive),82.9,84.2,-4.93% (inactive),0.98% (inactive)
Cn1c(SCC(=O)N2CCN(c3cccc(Cl)c3)CC2)nnc1-c1ccncc1,84,76% (inactive),84% (inactive),49.4% (inactive),79.8% (inactive),-18.5% (inactive),98.3,79.8,3.59% (inactive),-1.33% (inactive)
CC1C(O)=C(c2nc3ccccc3[nH]2)C(=N)N1c1ccccc1 (stereo not given),110,83% (inactive),110% (inactive),50.5% (inactive),16% (active),-39% (inactive),55,16,-6.71% (inactive),-10.6% (inactive)
COC(=O)C(C)Oc1ccc2c3c(c(=O)oc2c1)CCCCC3 (stereo not given),90,94.5% (inactive),90% (inactive),93.7% (inactive),103% (inactive),10.5% (inactive),92.8,103,1.05% (inactive),5.74% (inactive)
COc1ccc(Cc2nn3c(-c4cc(OC)c(OC)c(OC)c4)nnc3s2)cc1,95,76.5% (inactive),95% (inactive),102% (inactive),81.6% (inactive),11.7% (inactive),69.9,81.6,-6.08% (inactive),5.17% (inactive)
OCC#CCSc1nnc(-c2ccccc2Br)o1,118,109% (inactive),118% (inactive),85.3% (inactive),86.2% (inactive),5.93% (inactive),80.2,86.2,0% (inactive),4.26% (inactive)
c1ccc(-c2cc3c(nn2)CCc2nonc2-3)cc1,98.5,102% (inactive),98.5% (inactive),117% (inactive),97.8% (inactive),-9.73% (inactive),108,97.8,0% (inactive),4.26% (inactive)
CCOc1cc(CN2CCN(C(=O)c3ccco3)CC2)ccc1OC,79.5,102% (inactive),79.5% (inactive),88.7% (inactive),89.5% (inactive),1.51% (inactive),87.9,89.5,-2.69% (inactive),0.83% (inactive)
COc1ccccc1C1c2c(oc3ccc(Cl)cc3c2=O)C(=O)N1c1cc(C)on1 (stereo not given),86.5,82.5% (inactive),86.5% (inactive),70.7% (inactive),72.2% (inactive),-3.51% (inactive),75.7,72.2,-2.93% (inactive),8.71% (inactive)
C=CCn1c(SCC2=C(C(=O)OCC)C(C)NC(=O)N2)nnc1C1CCCCC1 (stereo not given),100,105% (inactive),100% (inactive),83.6% (inactive),91.5% (inactive),-4.74% (inactive),96.2,91.5,-5.06% (inactive),-0.98% (inactive)
COc1ccc(N2CCN(C(c3cccc(OC)c3OC)c3nnnn3C3CCCC3)CC2)cc1 (stereo not given),88,121% (inactive),88% (inactive),94.4% (inactive),88.5% (inactive),-0.405% (inactive),88.9,88.5,4.61% (inactive),-2.06% (inactive)
Cc1ccc(CN2C(=O)CCC2C(=O)NC2CCCC2)cc1 (stereo not given),132,95.5% (inactive),132% (inactive),94.3% (inactive),94.1% (inactive),-1.04% (inactive),95.1,94.1,-6.13% (inactive),4.59% (inactive)
Cc1ccc(NC(=O)CSc2nnc(-c3ccncc3)n2C)cc1C,90,117% (inactive),90% (inactive),110% (inactive),92.2% (inactive),3.42% (inactive),88.8,92.2,1.08% (inactive),25.9% (inactive)
CCOc1ccc(CN2C(=O)c3ccccc3C2C(=O)NCc2cccnc2)cc1 (stereo not given),96,96.5% (inactive),96% (inactive),86.6% (inactive),98.8% (inactive),1.78% (inactive),97,98.8,-0.91% (inactive),-3.02% (inactive)
CCOC(=O)Nc1cc(OCC)c(NC(=O)C2CC2)cc1OCC,97,112% (inactive),97% (inactive),111% (inactive),100% (inactive),12.8% (inactive),87.3,100,-6.13% (inactive),-4.26% (inactive)
O=C(c1ccc(-c2cccc(C(F)(F)F)c2)o1)N1CCOCC1,95.5,118% (inactive),95.5% (inactive),72.8% (inactive),92.7% (inactive),16.1% (inactive),76.6,92.7,-4.8% (inactive),-2.58% (inactive)
CSc1cccc(NC(=O)C2CCCN2S(=O)(=O)c2ccc3c(c2)CCC(=O)N3)c1 (stereo not given),93,93.5% (inactive),93% (inactive),94.7% (inactive),89% (inactive),0.435% (inactive),88.6,89,-4.21% (inactive),-8.73% (inactive)
COc1cccc(Cn2c(Oc3ccccc3)nc3c2c(=O)n(C)c(=O)n3C)c1,100,104% (inactive),100% (inactive),72.7% (inactive),83.8% (inactive),3.32% (inactive),80.5,83.8,-0.13% (inactive),6.07% (inactive)
CC1=C(C(=O)N2CCCCC2)C2(CCC(C)CC2)OC1=O (stereo not given),90,102% (inactive),90% (inactive),109% (inactive),94.2% (inactive),12.9% (inactive),81.3,94.2,-5.87% (inactive),-3.61% (inactive)
Cc1ccc(-n2c(=O)[nH]c3c(C(N)=O)nc(CC(C)C)nc32)cc1,105,106% (inactive),105% (inactive),89% (inactive),72.6% (inactive),-18.6% (inactive),91.2,72.6,-2.76% (inactive),5.57% (inactive)
CCn1ncc(Cl)c1C(=O)Nc1ccncc1,114,94.5% (inactive),114% (inactive),97.5% (inactive),98.6% (inactive),14.8% (inactive),83.7,98.6,-4.4% (inactive),-1.97% (inactive)
CCCC(=O)Nc1nnc(Sc2ccc(N(C)C)cc2)s1,100,90% (inactive),100% (inactive),80.3% (inactive),101% (inactive),15.3% (inactive),85.4,101,-5.2% (inactive),-8.73% (inactive)
CC(Sc1nc(-c2ccccc2)cc(C(F)(F)F)n1)C(=O)N1CCC(C(N)=O)CC1 (stereo not given),100,87.5% (inactive),100% (inactive),85.6% (inactive),91.1% (inactive),-1.27% (inactive),92.3,91.1,-0.91% (inactive),11% (inactive)
O=C(Cn1nnc(-c2ccc(S(=O)(=O)N3CCCC3)cc2)n1)NCC1CCCO1 (stereo not given),86,99% (inactive),86% (inactive),89% (inactive),101% (inactive),2.39% (inactive),98.7,101,-3.78% (inactive),2.95% (inactive)
COc1ccc(OCC(=O)N2CCN(C(=O)c3cccs3)CC2)cc1,117,82.5% (inactive),117% (inactive),83.5% (inactive),87.4% (inactive),1.78% (inactive),85.6,87.4,-3.29% (inactive),-2.9% (inactive)
